According to ChEMBL document CHEMBL3108780, “Synthesis, characterization, cytotoxicity and antibacterial activity of an anthracenyl-linked bis(pyrazolyl)methane ligand and its zinc(II) complexes” (Eur J Med Chem, 2014):
In brackets after ≈: the same amount, converted by molar mass.

Assays:
Bacillus spizizenii = experiment: Antibacterial activity against Bacillus subtilis ATCC 6633 after 24 hrs by MTT assay; type: functional; details: ATCC 6633, 24 h
Procedure, shortened: (§1)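 Broth microdilution per CLSI; compounds dissolved in DMSO (stock […]) and serially diluted in sterilized liquid medium (50% v/v DMSO in PBS). Inoculum about 10^5 cfu/mL, incubated 37 °C for 24 h. Growth read colorimetrically with MTT dye, OD at 550 nm; MIC50 determined.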

MDA-MB-435 = experiment: Cytotoxicity against human MDA-MB-435 cells after 48 hrs by MTT assay; type: functional, cell-based; details: MDA-MB-435, 48 h
Procedure, shortened: (§2)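 Cells seeded at 2 × 10^4 cells/mL, preincubated 24 h at 37 °C, 5% CO2. Compounds from DMSO mother solutions diluted in complete medium (DMSO ≤0.1%), added at pre-set concentrations with 5-fluorouracil and cisplatin as references. 48 h exposure, then MTT (2.5 mg/mL in PBS) 4 h, SDS/isobutanol/HCl solubilisation overnight, OD 570 nm. Triplicate wells, assays repeated ≥3 times; IC50.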

Huh-7 = experiment: Cytotoxicity against human HuH7 cells after 48 hrs by MTT assay; type: functional, cell-based; details: Huh-7, 48 h; procedure, shortened: as §2
Staphylococcus aureus = experiment: Antibacterial activity against Staphylococcus aureus ATCC 25923 after 24 hrs by MTT assay; type: functional; details: ATCC 25923, 24 h; procedure, shortened: as §1
A549 = experiment: Cytotoxicity against human A549 cells after 48 hrs by MTT assay; type: functional, cell-based; details: A549, 48 h; procedure, shortened: as §2
Escherichia coli = experiment: Antibacterial activity against Escherichia coli ATCC 35218 after 24 hrs by MTT assay; type: functional; details: ATCC 35218, 24 h; procedure, shortened: as §1
Pseudomonas putida = experiment: Antibacterial activity against Pseudomonas putida ATCC 49128 after 24 hrs by MTT assay; type: functional; details: ATCC 49128, 24 h; procedure, shortened: as §1

Row | SMILES | MIC50 (Bacillus spizizenii) [µg/mL] | IC50 (MDA-MB-435) [µg/mL] | IC50 (Huh-7) [µg/mL] | MIC50 (Staphylococcus aureus) [µg/mL] | IC50 (A549) [µg/mL] | MIC50 (Escherichia coli) [µg/mL] | MIC50 (Pseudomonas putida) [µg/mL]
1 | c1ccc2c(C(n3cccn3)n3cccn3)c3ccccc3cc2c1 | 3.26 (≈ 10 µM) | 23.8 (≈ 73.3 µM) | 28 (≈ 86.2 µM) | 2.13 (≈ 6.57 µM) | 9.77 (≈ 30.1 µM) | 4.8 (≈ 14.8 µM) | 1.54 (≈ 4.76 µM)
2 | O=C(N[C@H](CO)[C@H](O)c1ccc([N+](=O)[O-])cc1)C(Cl)Cl [CHLORAMPHENICOL] | 1.25 (≈ 3.88 µM) |  |  | 0.499 (≈ 1.54 µM) |  | 3.04 (≈ 9.41 µM) | 0.182 (≈ 0.563 µM)
3 | O=c1[nH]cc(F)c(=O)[nH]1 [FLUOROURACIL] |  | 25.6 (≈ 197 µM) | 20 (≈ 154 µM) |  | 24.9 (≈ 191 µM) |  | 
